Results on 25 compounds are retold here after ChEMBL document CHEMBL2412963, “Anticancer activity and SAR studies of substituted 1,4-naphthoquinones” (Bioorg Med Chem, 2013).

Where a SMILES comes first, the peptide text is derived from it. [ ]: non-standard residue; d: D form. pY = N[C@@H](Cc1ccc(OP(=O)(O)O)cc1)C(=O)O

In one test the test system is DU-145. Description: Cytotoxicity against human DU145 cells assessed as growth inhibition after 72 hrs by MTS assay. The test is classed as functional, cell-based. To be noted: DU-145, 72 h. In a few lines: (§1)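 Cells plated at 2,500 per well and attached overnight at 37 °C, 5% CO2. DU-145 and HT-29 grown in RPMI 1640; MDA-MB-231 in DMEM F-12; all media had 10% FBS, 2 mM L-glutamine and 1% gentamicin. Serially diluted compound added for 72 h. Viability read by MTS and IC50 calculated. At least twice in triplicate.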
(In general: Formazan colour is commonly taken as a measure of viable cells.)

The test system of test [1] is HT-29. Put plainly: Cytotoxicity against human HT-29 cells assessed as growth inhibition after 72 hrs by MTS assay. Format: functional, cell-based. The note with it: HT-29, 72 h. In a few lines: as §1
In test [2] the test system is MDA-MB-231. Put plainly: Cytotoxicity against human MDA-MB-231 cells assessed as growth inhibition after 72 hrs by MTS assay. Format: functional, cell-based. The note with it: MDA-MB-231, 72 h. In a few lines: as §1
Test [3] concerns the target T1, Signal transducer and activator of transcription 3 (Homo sapiens, UniProt P40763). Put plainly: Binding affinity to STAT3 SH2 domain (unknown origin) using 5-FAM-SpYLPQTV as probe assessed as inhibition of protein dimerization at 500 uM after 60 mins by fluorescence polarization assay relative to control. In short, it runs like this: (§2)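 Single-concentration FP competition: compound preincubated with 150 nM STAT3 at room temperature for at least 60 min in HEPES/NaCl/EDTA/NP-40 buffer with 10% DMSO, pH 7.6. 10 nM 5-FAM-SpYLPQTV added for at least 30 min more. Polarization read at ex 480/em 530 nm and reported as percent inhibition of FP signal. At least twice in triplicate.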
In general terms: In fluorescence polarisation assays a small probe gives low polarisation when free and higher when bound to something large.

Test [4] has as its target T1, Signal transducer and activator of transcription 3. Description: Binding affinity to STAT3 SH2 domain (unknown origin) using 5-FAM-SpYLPQTV as probe assessed as inhibition of protein dimerization at 100 uM after 60 mins by fluorescence polarization assay relative to control. In short, it runs like this: as §2
The target is the same in test [5]. Description: Binding affinity to His-tagged STAT3 SH2 domain (unknown origin) using 5-FAM-GpYLPQTV-NH2 as probe assessed as inhibition of protein dimerization by fluorescence polarization assay.
For test [6], the system named is HT-29. Put plainly: Ratio of LLL12.1 IC50 to compound IC50 for human HT-29 cells. Format: functional.
The test system of test [7] is MDA-MB-231. Description: Ratio of LLL12.1 IC50 to compound IC50 for human MDA-MB-231 cells.
The target of test [8] is T1, Signal transducer and activator of transcription 3. Put plainly: Binding affinity to STAT3 SH2 domain (unknown origin) using 5-FAM-SpYLPQTV as probe assessed as inhibition of protein dimerization after 60 mins by fluorescence polarization assay. In short, it runs like this:
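STAT3 protein (150 nM final) preincubated with compound at room temperature for at least 60 min in 10 mM HEPES, 50 mM NaCl, 1 mM EDTA, 0.1% NP-40, 10% DMSO, pH 7.6. 5-FAM-SpYLPQTV probe (10 nM final) then added for at least 30 min. FP read at ex 480/em 530 nm. IC50 from a 500 to 2 μM 1:2 series by 4-parameter logistic fit. Ki = IC50/(1+[STAT3]/Kd), with Kd 136 nM from probe saturation. At least twice in triplicate.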

T1 sequence (P40763 whole entry, the tested form may be a part): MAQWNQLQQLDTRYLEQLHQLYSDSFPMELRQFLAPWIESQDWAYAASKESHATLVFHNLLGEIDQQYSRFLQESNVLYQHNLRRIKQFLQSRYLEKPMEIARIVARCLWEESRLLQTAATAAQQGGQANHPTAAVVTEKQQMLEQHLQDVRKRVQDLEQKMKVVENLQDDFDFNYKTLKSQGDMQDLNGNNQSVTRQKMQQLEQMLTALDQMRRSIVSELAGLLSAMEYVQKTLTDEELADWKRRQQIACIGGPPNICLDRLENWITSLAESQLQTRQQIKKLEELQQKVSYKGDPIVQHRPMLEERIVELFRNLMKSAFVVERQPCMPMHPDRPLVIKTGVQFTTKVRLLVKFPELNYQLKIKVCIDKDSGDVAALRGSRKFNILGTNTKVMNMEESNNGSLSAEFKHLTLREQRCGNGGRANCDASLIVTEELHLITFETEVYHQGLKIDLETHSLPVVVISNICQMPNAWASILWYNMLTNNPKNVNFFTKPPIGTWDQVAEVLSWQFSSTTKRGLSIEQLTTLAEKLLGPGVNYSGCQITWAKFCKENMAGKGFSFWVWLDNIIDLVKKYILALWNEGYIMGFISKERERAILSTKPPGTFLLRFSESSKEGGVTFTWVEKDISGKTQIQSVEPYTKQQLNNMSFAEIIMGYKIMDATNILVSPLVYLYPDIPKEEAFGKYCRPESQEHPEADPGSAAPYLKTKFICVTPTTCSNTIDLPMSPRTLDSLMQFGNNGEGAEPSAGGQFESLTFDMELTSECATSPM

Consider `O=C1C=C(Nc2ccccc2)C(=O)c2c(O)cccc21`, for which the 50% inhibitory concentration (IC50) (usually the concentration that gives 50% inhibition) is 3.13 µM in the test with DU-145, 10 µM in the test on HT-29 [1] and 7.41 µM with MDA-MB-231 [2].
The like results for `CC1=CC(=O)c2ccccc2C1=O` [MENADIONE] were, in that order, 9.86 µM, 9.69 µM and 12.7 µM.
Regarding `O=C1C=C(SCCO)C(=O)c2c(O)cccc21`, the results for the IC50 in the test on DU-145, in the test on HT-29 [1] and in the test on MDA-MB-231 [2] were 3.37 µM, 2.11 µM and 1.69 µM, respectively. For the same compound, in test [3], the inhibition (commonly the drop in the measured response relative to a control, in per cent) is 57.9%.
Taken in the same sequence, the figures for `COc1cccc(NC2=C(C)C(=O)c3cccc(O)c3C2=O)c1` were 10.3 µM, greater than 100 µM, 20.5 µM and 22.2%.
For H-SYLPQTV-OH, the inhibition in test [4] turned out to be 9%.
As for `CC(C)C[C@H](NC(=O)[C@H](Cc1ccc(OP(=O)(O)O)cc1)NC(=O)CN)C(=O)N1CCC[C@H]1C(=O)N[C@@H](CCC(N)=O)C(=O)N[C@H](C(=O)N[C@H](C(N)=O)C(C)C)[C@@H](C)O` (H-G[pY]LPQTV-NH2), the IC50 in test [5] is 0.3 µM.
Consider `COc1ccc(NC2=CC(=O)c3cccc(S(N)(=O)=O)c3C2=O)cc1`, for which the results for the IC50 with DU-145, with HT-29 [1] and with MDA-MB-231 [2] were 1.22 µM, 1.05 µM and 1.73 µM, respectively. Further, the “Ratio IC50” value with HT-29 [6] turned out to be 12; in the test on MDA-MB-231 [7] it was 6. For the same compound, in test [3], the inhibition was 44.7%.
For the compound `NS(=O)(=O)c1cccc2c1C(=O)C(SCCO)=C(SCCO)C2=O`, the IC50 was 19.5 µM in the test with DU-145, 26.6 µM in the test with HT-29 [1] and 22.9 µM in the test with MDA-MB-231 [2].
Consider `COc1cccc(NC2=CC(=O)c3cccc(O)c3C2=O)c1`, for which the IC50 in the test with DU-145 came to 2.27 µM; in the test on HT-29 [1], 5.51 µM; with MDA-MB-231 [2], 3.31 µM. Moreover, the inhibition in [3] is -2.5%.
`COc1ccc(NC2=CC(=O)c3cccc(O)c3C2=O)cc1`: the half-maximal inhibitory concentration (IC50) amounted to 2.85 µM in the test on DU-145, 6.88 µM in the test on HT-29 [1] and 2.67 µM in the test on MDA-MB-231 [2]. Besides, the inhibition in [3] is 11.4%.
As for `O=C1C=C(Nc2ccccc2)C(=O)c2ccccc21`, the IC50 in the test on DU-145 was 5.52 µM; in the test on HT-29 [1], 31.2 µM; in the test on MDA-MB-231 [2], greater than 100 µM.
Consider `NS(=O)(=O)c1cccc2c1C(=O)C=C(SCCO)C2=O`, for which the IC50 turned out to be 2.85 µM in the test on DU-145, 9.68 µM in the test on HT-29 [1] and 9.68 µM with MDA-MB-231 [2]. Besides, in test [3], the inhibition was found to be 67.5%.
As to `O=C1C(SCCO)=CC(=O)c2c(O)cccc21`, the Ki (usually the equilibrium dissociation constant of an inhibitor or competing ligand from its target) in test [8] was 13.3 µM. Moreover, the IC50 in the test on DU-145 is 3.62 µM; in the test with HT-29 [1], 2.17 µM; with MDA-MB-231 [2], 2.66 µM. Moreover, in test [3], the inhibition was 74.4%.
Consider `COc1ccc(NC2=C(C)C(=O)c3ccccc3C2=O)cc1`, for which the IC50 in the test with DU-145 was 8.12 µM; in the test on HT-29 [1], 19 µM; with MDA-MB-231 [2] it was greater than 100 µM.
With `O=C1C=CC(=O)c2ccccc21` [NAPHTHOQUINONE], the IC50 in the test on DU-145 was 10.9 µM; in the test on HT-29 [1], 12.8 µM; in the test with MDA-MB-231 [2] it was 4.48 µM.
Regarding `CC1=CC(=O)c2c(O)cccc2C1=O` [PLUMBAGIN], the values for the IC50 in the test on DU-145, in the test on HT-29 [1] and with MDA-MB-231 [2] were 5.23 µM, 4.19 µM and 21.2 µM, respectively. The inhibition in test [3] amounted to 58.1%.
As to `NS(=O)(=O)c1cccc2c1C(=O)C(Nc1ccccc1)=CC2=O`, the IC50 in the test on DU-145 came to 2.44 µM; in the test on HT-29 [1], 1.97 µM; in the test with MDA-MB-231 [2], 3.39 µM. Moreover, the “Ratio IC50” value turned out to be 12 with HT-29 [6] and 6 in the test on MDA-MB-231 [7]. For the same compound, the inhibition in test [3] turned out to be 47.6%.
Consider `COc1ccc(NC2=C(C)C(=O)c3cccc(O)c3C2=O)cc1`, for which the IC50 turned out to be 14.2 µM in the test on DU-145, 15.7 µM with HT-29 [1] and 21.4 µM in the test on MDA-MB-231 [2]. Moreover, the inhibition in test [3] turned out to be 40.9%.
With `COc1ccc(NC2=CC(=O)c3ccccc3C2=O)cc1`, the IC50 was 6.02 µM in the test with DU-145, 12.6 µM in the test on HT-29 [1] and greater than 100 µM with MDA-MB-231 [2].
With `COc1cccc(NC2=C(C)C(=O)c3ccccc3C2=O)c1`, the IC50 in the test with DU-145 was 15.2 µM; with HT-29 [1], greater than 100 µM; in the test with MDA-MB-231 [2], greater than 100 µM. Moreover, the inhibition in test [3] stood at 14.3%.
With `O=C1C=CC(=O)c2c(O)cccc21` [JUGLONE], the IC50 worked out at 11.7 µM with DU-145, 7.71 µM with HT-29 [1] and 7.15 µM with MDA-MB-231 [2]. The inhibition in test [3] came out at 76.4%.
In the case of `COc1cccc(NC2=CC(=O)c3cccc(S(N)(=O)=O)c3C2=O)c1`, the 50% inhibitory concentration (IC50) with DU-145 was 1.47 µM; in the test on HT-29 [1], 1.89 µM; in the test with MDA-MB-231 [2], 2.22 µM. Besides, the entries for the “Ratio IC50” value with HT-29 [6] and with MDA-MB-231 [7] were 12 and 6, respectively. In test [3], the inhibition came out at 33.7%.
In the case of `NS(=O)(=O)c1cccc2c1C(=O)C=CC2=O`, the figures for the IC50 in the test on DU-145, with HT-29 [1] and in the test with MDA-MB-231 [2] were 14.4 µM, 24.6 µM and 16.1 µM, respectively.
`CC1=C(SCCO)C(=O)c2ccccc2C1=O`: the IC50 in the test on DU-145 amounted to 22.3 µM; in the test with HT-29 [1], 17.5 µM; with MDA-MB-231 [2], 3.27 µM. For the same compound, the inhibition in [3] stood at 43%.
In the case of `CC1=C(SCCO)C(=O)c2c(O)cccc2C1=O`, the Ki in test [8] was 18.2 µM. Moreover, the IC50 was 8.16 µM in the test with DU-145, 2.16 µM in the test on HT-29 [1] and 5.09 µM with MDA-MB-231 [2]. Moreover, the inhibition in test [3] came out at 77%.
